Reference: paper PMC10620946 (Journal of medicinal chemistry, 2021)
Blank lines part the entries; values can stand above or below the compound they belong to.

Columns and labels:
[1] = test system: P-RNase L21-732; experiment: STD-NMR binding; parameters: species or system porcine; conditions: for STD-NMR signal (binding to P-RNase L): 10 μM P-RNase L21-732, 400 μM fragment; for STD-NMR binding to RNase L dimer: 2-5A in molar excess to RNase L; for STD-NMR binding with ATP/MgCl2: ATP/MgCl2 or mixture of 2-5A and ATP/MgCl2 in molar excess to RNase L; for STD-NMR binding to monomeric RNase L: absence of 2-5A
[2] = target: porcine RNase L (P-RNase L) (Sus scrofa, UniProt A5H025); experiment: FRET based enzyme assay of RNA substrate cleavage, P-RNase L; format: biochemical
[3] = target: T1, human RNase L (H-RNase L) (Homo sapiens, UniProt Q05823); experiment: FRET based enzyme assay of RNA substrate cleavage, H-RNase L; format: biochemical; conditions: for IC50 against RNase L, in words: in vitro
T1 sequence (Q05823 1-741): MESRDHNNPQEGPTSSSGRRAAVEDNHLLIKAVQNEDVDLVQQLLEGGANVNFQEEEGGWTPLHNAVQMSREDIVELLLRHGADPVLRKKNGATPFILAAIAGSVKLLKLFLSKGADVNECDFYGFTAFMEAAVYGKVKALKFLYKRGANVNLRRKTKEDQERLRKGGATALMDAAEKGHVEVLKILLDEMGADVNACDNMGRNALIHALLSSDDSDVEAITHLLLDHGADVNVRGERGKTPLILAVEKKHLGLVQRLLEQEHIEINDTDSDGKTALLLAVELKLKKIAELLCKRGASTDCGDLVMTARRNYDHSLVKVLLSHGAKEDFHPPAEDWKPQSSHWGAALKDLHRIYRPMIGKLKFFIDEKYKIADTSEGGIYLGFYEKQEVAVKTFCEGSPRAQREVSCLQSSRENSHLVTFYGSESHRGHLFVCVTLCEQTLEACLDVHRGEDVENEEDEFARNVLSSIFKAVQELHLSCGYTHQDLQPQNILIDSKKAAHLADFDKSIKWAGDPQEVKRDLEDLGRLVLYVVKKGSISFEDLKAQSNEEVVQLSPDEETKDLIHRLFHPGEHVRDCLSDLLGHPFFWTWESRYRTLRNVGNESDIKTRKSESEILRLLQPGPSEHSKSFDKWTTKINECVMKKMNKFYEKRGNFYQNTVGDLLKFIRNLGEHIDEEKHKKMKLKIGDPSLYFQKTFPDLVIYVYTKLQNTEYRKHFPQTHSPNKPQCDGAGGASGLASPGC

[4] = test system: RNase L; conditions: cited from earlier work
[5] = test system: RNase L; conditions: cited from earlier work; remark: listed apart in the source
[6] = target: T2, H-RNase L (Homo sapiens, UniProt Q05823); experiment: RNase L mediated rRNA cleavage in intact A549 cells; format: cell-based; conditions: 3-100 μM inhibitor, 4 h, then 20 μM trimeric 2-5A 2 h
T2 sequence (Q05823 1-741): T1 sequence (Q05823 1-741)

[7] = test system: P-RNase L; experiment: RNase L oligomerization assay; format: biochemical, porcine; conditions: 40 μM compound, 2-5A up to 2 μM
In short: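 Full-length porcine RNase L (0.8 μM) with 5 mM MgCl₂, preincubated ±test compound 15 min on ice. 2-5A then added for a further 15 min on ice. Cross-linked with DMS (120 mg/mL stock in 0.4 M triethanolamine-HCl, pH 8.5) 1 h at room temperature. Denatured in SDS/β-mercaptoethanol loading buffer at 95 °C for 5 min. Resolved by 4-12% gradient SDS-PAGE with Coomassie G-250 stain and imaged.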

STD-NMR signal (binding to P-RNase L) [1]: positive
Compound: Oc1ccc(Sc2ccc(O)cc2)cc1 [BTB10184]

STD-NMR signal (binding to P-RNase L) [1]: positive
Compound: C[S+]([O-])c1sc(Cl)c2c1C(=O)CCC2 (centres unmarked) [KM05073]

STD-NMR signal (binding to P-RNase L) [1]: positive
Compound: Cc1cc(C(=O)O)cc(Cl)n1 [RF03759]

inhibition of P-RNase L in vitro [2]: not active
inhibition of H-RNase L in vitro [3]: not active
Compound: O=c1c(O)c(-c2ccc(O)cc2O)oc2cc(O)cc(O)c12 [morin]

inhibition of P-RNase L in vitro [2]: inhibited
inhibition of H-RNase L in vitro [3]: inhibited
STD-NMR binding to RNase L dimer [1]: positive STD signal
STD-NMR binding with ATP/MgCl2 [1]: remained positive
STD-NMR binding to monomeric RNase L [1]: directly interacts
Compound: O=c1c(O)c(-c2cc(O)c(O)c(O)c2)oc2cc(O)cc(O)c12 [myricetin]
inhibitory activity against RNase L in intact cells (rRNA cleavage) [6]: identical inhibitory activity to that of VAL

Second part, the compound before the results:

Compound: O=C(O)c1ccc(Cl)nc1Cl [AC39661]
STD-NMR signal (binding to P-RNase L) [1]: positive

Compound: CCCCOC(=O)c1ccc(O)cc1 [AC40357]
inhibition of P-RNase L in vitro [2]: inhibited only H-RNase L
inhibition of H-RNase L in vitro [3]: inhibited
IC50 against RNase L, in words [3]: low millimolar
STD-NMR signal (binding to P-RNase L) [1]: positive

Compound: O=C(O)c1cc(O)c(O)c(O)c1Oc1cc2c(=O)oc3c(O)c(O)cc4c(=O)oc(c1O)c2c34 [VAL, valoneic acid dilactone]
inhibition activity on RNase L in vitro, in words [4]: nanomolar
EC50 for RNase L in intact cells, in words [5]: micromolar range

Compound: O=c1c(O[C@@H]2O[C@H](CO)[C@H](O)[C@H](O)[C@H]2O)c(-c2ccc(O)c(O)c2)oc2cc(O)cc(O)c12 [hyperoside]
inhibition of P-RNase L in vitro [2]: inhibited
effect of 2-5A concentration on potency against P-RNase L ([2]; 2-5A 1, 5 and 20 nM): does not seem to have an effect
inhibitory activity against RNase L in intact cells (rRNA cleavage) [6]: did not show any inhibitory activity
suppression of 2-5A induced RNase L dimerization (cross-linking) [7]: did not suppress
inhibition of H-RNase L in vitro [3]: inhibited
effect of 2-5A concentration on potency against H-RNase L ([3]; 2-5A 1, 5 and 20 nM): does not seem to have an effect
IC50 against RNase L, in words [3]: single-digit micromolar
STD-NMR binding to RNase L dimer [1]: positive STD signal
STD-NMR binding with ATP/MgCl2 [1]: remained positive
STD-NMR binding to monomeric RNase L [1]: directly interacts

Compound: O=C(CCc1ccc(O)cc1)c1c(O)cc(O)cc1O [phloretin]
inhibition of H-RNase L in vitro [3]: inhibited

Compound: CCN(CC)CCNC(=O)c1c(C)[nH]c(/C=C2\C(=O)Nc3ccc(F)cc32)c1C [sunitinib]
IC50 against RNase L in vitro, in words [4]: micromolar range

Compound: O=c1cc(-c2ccc(O)cc2)oc2c([C@@H]3O[C@H](CO)[C@@H](O)[C@H](O)[C@H]3O)c(O)cc(O)c12 [vitexin]
inhibitory activity against RNase L in intact cells (rRNA cleavage) [6]: did not show any inhibitory activity
STD-NMR signal (binding to P-RNase L) [1]: directly binds
